# SR-BI DiI inh: mouse SR-BI HDL lipid transfer inhibition | Q61009 | ldlA[mSR-BI] CHO cells, DiI-HDL uptake fluorescence, 3 h | inhibition, % at 12.5 µM | 320,000 compounds, 0.96% hits | AID 488896;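 active means mean replicate inhibition of at least 70% and a set share of replicates each scoring 70 or more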;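 further: 0% = median of neutral control wells and 100% = median of positive control wells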
# SR-BI DiI-HDL act: SR-BI HDL lipid transfer activation | CHO ldlA[mSR-BI] cells, DiI-HDL uptake fluorescence, 3 h; 100 = double the neutral-control signal | activation, % at 12.5 µM | 320,000 compounds, 0.096% hits | AID 504775;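 active means mean replicate activation of at least 60% and every replicate at or above 60%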;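 further: 0% = median plate neutral-control signal and 100% = twice that signal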
#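 Assay system: CHO ldlA[mSR-BI] cells, LDL receptor-null, SR-BI overexpressing; medium: Ham's F12 with 0.5% BSA, HEPES 25 mM, pH 7.4; also added: DiI-HDL 10 µg/mL; timing: 3 h uptake period with compound, 37 °C; signal: DiI fluorescence, bottom read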
# UBC13 inh: human UBC13 polyubiquitination inhibition; P61088; 330,000 compounds, 0.47% hits; UBC13 polyubiquitin chain formation, TR-FRET; inhibition, % at 20 µM; in the data active means inhibition above about 45%, passing the limit was not always enough
# Neddyl block: inhibitors of human cullin neddylation | TR-FRET cullin neddylation, biochemical | 360,000 compounds, 0.58% hits | P61081+Q13564 | AID 651699 | inhibition, % at 25 µM; in the data active means inhibition above about 36%
# Target sequence (P61081 whole entry, looked up): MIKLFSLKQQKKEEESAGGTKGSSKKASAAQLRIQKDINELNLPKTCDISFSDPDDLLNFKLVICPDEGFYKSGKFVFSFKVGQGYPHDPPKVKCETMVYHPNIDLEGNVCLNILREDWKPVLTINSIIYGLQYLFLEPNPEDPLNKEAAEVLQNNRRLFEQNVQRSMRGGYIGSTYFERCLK
# Target sequence (Q13564 whole entry, looked up): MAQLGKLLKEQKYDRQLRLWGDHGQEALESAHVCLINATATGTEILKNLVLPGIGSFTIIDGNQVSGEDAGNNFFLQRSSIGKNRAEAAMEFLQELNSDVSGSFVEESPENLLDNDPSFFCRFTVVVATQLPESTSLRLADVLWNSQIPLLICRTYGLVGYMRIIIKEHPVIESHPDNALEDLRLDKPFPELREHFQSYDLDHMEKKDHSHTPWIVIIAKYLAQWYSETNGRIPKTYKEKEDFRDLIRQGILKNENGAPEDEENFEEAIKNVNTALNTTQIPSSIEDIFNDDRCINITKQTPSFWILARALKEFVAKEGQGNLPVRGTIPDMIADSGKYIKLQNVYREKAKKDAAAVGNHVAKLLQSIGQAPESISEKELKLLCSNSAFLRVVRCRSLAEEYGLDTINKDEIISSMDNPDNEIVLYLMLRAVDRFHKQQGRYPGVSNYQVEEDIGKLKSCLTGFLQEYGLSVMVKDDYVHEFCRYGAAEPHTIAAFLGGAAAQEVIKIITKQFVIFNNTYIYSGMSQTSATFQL
# * = called active by the depositor; x = no result given. An excerpt weighted towards active compounds, which were near 1.9% of everything screened.
SMILES,SR-BI DiI inh,SR-BI DiI-HDL act,UBC13 inh,Neddyl block
COc1cccc(NC(=O)C(=O)c2cn(CC(=O)N3CCCC3)c3ccccc23)c1,75.0*,-75.0,-3.1,-29.1
Cc1ccc(-c2nnn3c2nc(NCCc2ccc(S(N)(=O)=O)cc2)c2ccccc23)cc1,-87.6,87.6*,1.0,-348.0
COc1ccc(NC(=O)CCSc2nc(C)cs2)cc1,-39.2,39.2,-11.1,0.4
COc1cc(/C=N/NC(=O)c2cc3ccccc3cc2O)ccc1OCCN1CCCCC1,77.4*,-77.4,23.4,18.8
CCOc1ccc(Cl)cc1-c1cc(C(=O)Nc2cc(OC)c(OC)c(OC)c2)[nH]n1,x,x,x,8.5
Cc1ccccc1OCc1nc(-c2ccc(NC(=O)c3ccc4c(c3)OCO4)cc2)no1,90.6*,-90.6,-13.6,9.1
CCN(CC)C(=O)C1=C(C)N(Cc2ccccc2)C(=O)C(CC(=O)NCCc2ccccn2)C1 (stereo not given),x,x,x,-10.8
O=c1c(-c2ccccc2)c(O)c2cccc3c2n1CCC3,-10.2,37.2,7.1,44.5*
O=C(C1CCCCC1)N1CCN(c2ccccc2F)CC1,-13.0,12.9,3.5,3.1
COc1ccc(-c2oc3ccccc3c2C#CC(C)(C)O)cc1,79.4*,-79.4,35.3,x
Oc1c(Cl)cc(Cl)cc1/C=N/Nc1ncc(Br)cn1,129.6*,-129.6,-11.2,-9.1
CCn1c(=O)cc(SCC(=O)N2CCN(C)CC2)c2ccccc21,-9.2,9.2,14.7,-3.6
Cc1ccc(S(=O)(=O)N(C)c2ccc(OCC(=O)Nc3cccc(-n4cnnn4)c3C)cc2)cc1,84.2*,-84.2,4.8,-2.5
O=C(CSc1ccc2nnc(-c3cccnc3)n2n1)Nc1ccccc1C(F)(F)F,-3.5,3.5,5.1,48.3*
Cc1cccc(NC(=O)c2ccc(NC(=O)c3ccccc3Br)cc2)c1,71.9*,-71.9,1.9,1.2
COc1ccc(C[C@H]2CN3C(=NC[C@H]3C)N2CCNC(=O)c2ccc(C)c(Br)c2)cc1,-5.7,5.7,11.0,-16.2
O=c1ccc2cc3c([nH]c4ccc(Br)cc43)oc-2c1O,87.8*,-87.8,-184.3,-34.0
COc1ccc(/C=C(/C#N)C(=O)Nc2ccc(C)cc2C)cc1C(=O)O,-65.5,65.5*,-14.9,-14.1
O=C(NNC(=O)c1ccccc1O)c1cc2ccccc2o1,145.3*,-145.3,-21.1,18.2
COc1ccc(/C=N/NC(=O)Cc2ccc(Cl)cc2)cc1OC,12.4,-12.4,-6.0,-26.5
CC(=O)OC[C@@H]1CN(Cc2ccccc2)C[C@H](n2cnc3c(N(C)C(C)C)ncnc32)O1,x,x,x,7.8
O=C(N/N=C/c1cc(Cl)ccc1O)c1cccnc1,70.0*,-70.0,-15.3,-10.5
CCN1CCN(c2cc(C)c3cc(NC(=O)c4ccc(Br)o4)ccc3n2)CC1,51.8,-51.8,9.0,12.7
O=C(C[C@H]1CC[C@H]2[C@@H](COC[C@@H](O)CN2Cc2cc(F)ccc2F)O1)NCc1ccc(Cl)cc1,x,x,x,-11.7
COc1ccc(-c2cc(=O)c3cc(O)ccc3o2)cc1,-4.6,4.6,10.2,49.8*
SMILES,SR-BI DiI inh,SR-BI DiI-HDL act,UBC13 inh,Neddyl block
Cc1nc(-c2ccc(F)cc2)c(CC(=O)N(C)CC(=O)Nc2cccc(F)c2)s1,x,x,x,-2.7
CCCCn1c(N)c(N(CCC(C)C)C(=O)C2=NN(c3cc(C)ccc3C)C(=O)CC2)c(=O)[nH]c1=O,-7.6,7.6,-7.3,0.5
Cc1ccc(C(=O)N/C(=C/c2ccc(-c3cccc([N+](=O)[O-])c3)o2)C(=O)NC(C)C)cc1,83.3*,-83.3,-5.8,-25.0
COc1cc(CC(=O)N(C)CC(=O)Nc2ccc(Cl)c(C(F)(F)F)c2)cc(OC)c1OC,39.6,-39.6,5.3,0.5
O=C(Nc1ccc(N2CCCC2)cc1)c1cc(Cl)ccc1Cl,40.5,-40.5,-4.3,4.3
COc1cc(OC)cc(C(=O)Nc2cccc(C(C)=O)c2)c1,49.1,-49.1,1.5,-2.9
Cc1nc2cc(-c3ccccc3)nn2c(C)c1CCC(=O)NC(C)c1ccc2c(c1)OCCO2 (stereo not given),77.0*,-77.0,7.9,x
O=C(Nc1cccnc1)c1cc(-c2ccc(Br)cc2)nc2ccccc12,86.8*,-86.8,-7.5,-134.6
Cc1ccc(Oc2ccc(S(=O)(=O)N3CCOCC3)cc2C(N)=O)c(-n2nc3ccccc3n2)c1,-21.9,21.9,-3.9,37.6*
COc1ccc(/C=N/Nc2cc(C)nc3ccccc23)cc1,14.8,-14.9,16.6,x
CC1=C(C(=O)N(C(C)C)C(C)C)CC(CC(=O)NCc2cccs2)C(=O)N1Cc1ccc(C(C)(C)C)cc1 (stereo not given),x,x,x,-4.0
CCOc1cc(NC(=S)Nc2ccccc2)c(OCC)cc1NC(=O)c1ccc(OC)cc1,88.8*,-88.8,-20.9,22.9
CC(Sc1ccc(Cl)cc1)C(=O)NNC(=O)c1ccccc1O (stereo not given),97.0*,-97.0,-2.5,25.3
CCc1nc2ccc(C(=O)Nc3cccc(OCC(=O)N(C)C)c3)cn2c1N(C)Cc1ccc(OC)cc1,x,x,x,12.8
Cc1cc(C)c(S(=O)(=O)N2CCOC2CNC(=O)C(=O)NCc2ccncc2)c(C)c1 (stereo not given),-38.2,38.2,-0.3,-0.1
CCCC(=O)Nc1sc(C)c(C)c1C(=O)Nc1cccc(C)c1,71.5*,-71.5,1.3,-8.2
COc1ccccc1CNC(=O)C(=O)c1cn(CC(=O)N2CCCC2)c2ccccc12,77.8*,x,4.5,-54.5
O=C(N/C(=C\c1ccccc1)C(=O)N1CCOCC1)c1cccc(Br)c1,-5.3,5.3,-4.6,-0.8
CCCCN(C)Cc1c(O)ccc2c(-c3ccccc3)cc(=O)oc12,-34.5,34.5,7.4,x
CC1(C)C2CCC13CS(=O)(=O)N[C@@H]3C2 (stereo not given in full),-117.8,117.8*,5.2,-7.8
CN1C(=O)CSc2ccc(NC(=O)N3CCN(c4ccccc4)CC3)cc21,77.5*,-77.6,0.3,5.2
COc1ccc(Br)cc1C(=O)Nc1cccc(C)c1,75.4*,-75.4,12.8,7.6
COc1ccc(Br)cc1C(=O)Nc1ccc(N2CCCC2)cc1,78.2*,-78.2,-1.1,11.9
COc1ccccc1-c1sc2ccccc2c1-c1cnc(N2CCOCC2)nc1,x,x,x,-41.2
CCC(CC)NC(=O)COc1ccc(OC)cc1C=O,-10.0,10.0,14.6,42.2*
O=C(N/N=C/c1ccc([N+](=O)[O-])cc1)c1cccc(N2CCCC2=O)c1,63.2,-63.2,-4.9,-56.6
CCC(c1nnnn1-c1ccc2c(c1)OCCO2)N1CCN(c2ccc(F)cc2)CC1 (stereo not given),x,x,x,10.1
CC(=O)c1ccc(OCC(O)CN2CCN(S(=O)(=O)c3c(C)c(C)cc(C)c3C)CC2)cc1 (stereo not given),85.6*,-85.6,3.9,-3.6

# Compound activity (PubChem BioAssay)
